Measurements reported in paper PMC6055619 (British Journal of Haematology, 2018).
Entries after “also recorded” stand apart in the source; their conditions may differ.

Assays:
patients with NDMM [1] = test: Phase 1 dose escalation; type: in vivo, human; settings: twice-weekly ixazomib 3·0 or 3·7 mg plus Rd
Procedure, shortened: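 Phase 1 tested two fixed ixazomib doses (3·0 and 3·7 mg) with a standard 3 + 3 scheme, scoring DLTs during cycle 1. MTD was the highest dose with ≤1 of 6 evaluable patients having a DLT. RP2D selection also used response rates and toxicity over later cycles.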

patients with NDMM [2] = test: Adverse events graded by NCI CTCAE v4·03; type: in vivo, human
Procedure, shortened: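 AEs were recorded throughout treatment and for 30 days after the last dose, and graded by NCI CTCAE v4·03 in all patients given ≥1 dose of any study drug. Maintenance patients had responding or stable disease after 16 cycles of ixazomib-Rd induction. They then took single-agent oral ixazomib on days 1, 4, 8 and 11 of 21-day cycles, at the last-tolerated induction dose, until progression or unacceptable toxicity.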

[3] = Ixazomib plasma pharmacokinetics, non-compartmental analysis; type: in vivo, human; settings: for AUC(0-t): 3 mg, AUC0–72, geometric mean (%CV), RP2D 3·0 mg
Procedure, shortened: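 Phase 1 patients took fixed oral ixazomib 3·0 or 3·7 mg on an empty stomach (≥1 h before or ≥2 h after a meal), on days 1, 4, 8 and 11 of a 21-day cycle. Co-dosing was lenalidomide 25 mg on days 1–14 plus dexamethasone 20 mg. Serial plasma samples were taken, and non-compartmental parameters were calculated on cycle 1 days 1 and 11. Values are reported as geometric mean (%CV).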

[4] = ref Gupta et al, 2015b; cited from earlier work
[5] = during single-agent ixazomib maintenance
[6] = patients who received single-agent ixazomib maintenance
[7] = received maintenance, n = 18, new-onset AEs during cycle ≥17

CC(C)C[C@H](NC(=O)CNC(=O)c1cc(Cl)ccc1Cl)B(O)O [ixazomib]
Dose-limiting toxicities in cycle 1 (patients with NDMM [1]): No dose‐limiting toxicities; also recorded: no DLTs
New-onset drug-related grade 3 PN NEC (patients with NDMM [2]; during maintenance): 6%
New-onset drug-related grade 3 hyperglycaemia (patients with NDMM [2]; during maintenance): 0%
New-onset drug-related grade 3 rashes, eruptions and exanthems NEC (patients with NDMM [2]; during maintenance): 6%
New-onset drug-related PN NEC (patients with NDMM [2]; [5]): 28%
New-onset drug-related fatigue (patients with NDMM [2]; [5]): 11%
New-onset drug-related rashes, eruptions and exanthems NEC (patients with NDMM [2]; [5]): 17%
New-onset AEs resulting in dose reductions (patients with NDMM [2]; patients who received ixazomib maintenance): 33%
New-onset drug-related AEs during maintenance (patients with NDMM [2]; [6]): 89%
New-onset drug-related grade 3 AEs during maintenance (patients with NDMM [2]; [6]): 28%
On-study deaths (patients with NDMM [2]; received maintenance, n = 18, cycle ≥17): 0 n (%)
AE resulting in any study drug dose reduction (patients with NDMM [2]; [7]): 6 (33) n (%)
AE resulting in discontinuation (patients with NDMM [2]; [7]): 3 (17) n (%)
Any AE (patients with NDMM [2]; [7]): 16 (89) n (%)
Any SAE (patients with NDMM [2]; [7]): 2 (11) n (%)
Any drug-related AE (patients with NDMM [2]; [7]): 16 (89) n (%)
Any drug-related SAE (patients with NDMM [2]; [7]): 2 (11) n (%)
Any drug-related grade ≥3 AE (patients with NDMM [2]; [7]): 5 (28) n (%)
Any grade ≥3 AE (patients with NDMM [2]; [7]): 8 (44) n (%)
Drug-related ALT increased, All-grade (patients with NDMM [2]; [7]): 1 (6) n (%)
Drug-related ALT increased, Grade 3 (patients with NDMM [2]; [7]): 0 n (%)
Drug-related Anxiety, All-grade (patients with NDMM [2]; [7]): 0 n (%)
Drug-related Anxiety, Grade 3 (patients with NDMM [2]; [7]): 0 n (%)
Drug-related Constipation, All-grade (patients with NDMM [2]; [7]): 0 n (%)
Drug-related Constipation, Grade 3 (patients with NDMM [2]; [7]): 0 n (%)
Drug-related Diarrhoea, All-grade (patients with NDMM [2]; [7]): 5 (28) n (%)
Drug-related Diarrhoea, Grade 3 (patients with NDMM [2]; [7]): 1 (6) n (%)
Drug-related Dizziness, All-grade (patients with NDMM [2]; [7]): 1 (6) n (%)
Drug-related Dizziness, Grade 3 (patients with NDMM [2]; [7]): 0 n (%)
Drug-related Dysgeusia, All-grade (patients with NDMM [2]; [7]): 0 n (%)
Drug-related Dysgeusia, Grade 3 (patients with NDMM [2]; [7]): 0 n (%)
Drug-related Fatigue, All-grade (patients with NDMM [2]; [7]): 2 (11) n (%)
Drug-related Fatigue, Grade 3 (patients with NDMM [2]; [7]): 0 n (%)
Drug-related Hyperglycaemia, All-grade (patients with NDMM [2]; [7]): 2 (11) n (%)
Drug-related Hyperglycaemia, Grade 3 (patients with NDMM [2]; [7]): 0 n (%)
Drug-related Hyponatraemia, All-grade (patients with NDMM [2]; [7]): 0 n (%)
Drug-related Hyponatraemia, Grade 3 (patients with NDMM [2]; [7]): 0 n (%)
Drug-related Insomnia, All-grade (patients with NDMM [2]; [7]): 0 n (%)
Drug-related Insomnia, Grade 3 (patients with NDMM [2]; [7]): 0 n (%)
Drug-related Muscle spasms, All-grade (patients with NDMM [2]; [7]): 0 n (%)
Drug-related Muscle spasms, Grade 3 (patients with NDMM [2]; [7]): 0 n (%)
Drug-related Muscular weakness, All-grade (patients with NDMM [2]; [7]): 2 (11) n (%)
Drug-related Muscular weakness, Grade 3 (patients with NDMM [2]; [7]): 1 (6) n (%)
Drug-related Nausea, All-grade (patients with NDMM [2]; [7]): 6 (33) n (%)
Drug-related Nausea, Grade 3 (patients with NDMM [2]; [7]): 1 (6) n (%)
Drug-related Neutropenia, All-grade (patients with NDMM [2]; [7]): 0 n (%)
Drug-related Neutropenia, Grade 3 (patients with NDMM [2]; [7]): 0 n (%)
Drug-related Neutrophil count decreased, All-grade (patients with NDMM [2]; [7]): 1 (6) n (%)
Drug-related Neutrophil count decreased, Grade 3 (patients with NDMM [2]; [7]): 1 (6) n (%)
Drug-related PN NEC, All-grade (patients with NDMM [2]; [7]): 5 (28) n (%)
Drug-related PN NEC, Grade 3 (patients with NDMM [2]; [7]): 1 (6) n (%)
Drug-related Peripheral oedema, All-grade (patients with NDMM [2]; [7]): 2 (11) n (%)
Drug-related Peripheral oedema, Grade 3 (patients with NDMM [2]; [7]): 0 n (%)
Drug-related Pneumonia, All-grade (patients with NDMM [2]; [7]): 0 n (%)
Drug-related Pneumonia, Grade 3 (patients with NDMM [2]; [7]): 0 n (%)
Drug-related Rashes, eruptions and exanthems NEC, All-grade (patients with NDMM [2]; [7]): 3 (17) n (%)
Drug-related Rashes, eruptions and exanthems NEC, Grade 3 (patients with NDMM [2]; [7]): 1 (6) n (%)
Drug-related Thrombocytopenia, All-grade (patients with NDMM [2]; [7]): 0 n (%)
Drug-related Thrombocytopenia, Grade 3 (patients with NDMM [2]; [7]): 0 n (%)
Drug-related Vomiting, All-grade (patients with NDMM [2]; [7]): 3 (17) n (%)
Drug-related Vomiting, Grade 3 (patients with NDMM [2]; [7]): 1 (6) n (%)
Tmax ([3]; human, plasma, oral): 1 h
AUC(0-t) ([3]; human, plasma, oral, day 1): 315 ng·h/mL
AUC(0-t) ([3]; human, plasma, oral, day 11): 1110 ng·h/mL
Pharmacokinetic interaction of ixazomib with Rd ([3]; pharmacokinetic data similar to other studies): no pharmacokinetic interaction
Effects on QTc or heart rate [4]: no clinically meaningful effects
